From article PMC11403393 (RSC Advances, 2024)

Target: α-glucosidase (Saccharomyces cerevisiae, UniProt P53341)
Experiment: Kinetic study of α-glucosidase inhibition
Format: biochemical
Method in brief: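 Yeast α-glucosidase (0.02 U per well) in 50 mM sodium phosphate, pH 7.0, preincubated with test compound (1.50, 4.00, 8.00 μM, or none) at 37 °C for 15 min. p-Nitrophenyl α-D-glucopyranoside added at 0.1, 0.2, 0.4 or 0.8 mM. A400 followed continuously for 30 min, in triplicate. Analysed by Lineweaver–Burk plot, replot of its slopes against inhibitor concentration, and Dixon plot.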

Chain of α-glucosidase (P53341 whole entry): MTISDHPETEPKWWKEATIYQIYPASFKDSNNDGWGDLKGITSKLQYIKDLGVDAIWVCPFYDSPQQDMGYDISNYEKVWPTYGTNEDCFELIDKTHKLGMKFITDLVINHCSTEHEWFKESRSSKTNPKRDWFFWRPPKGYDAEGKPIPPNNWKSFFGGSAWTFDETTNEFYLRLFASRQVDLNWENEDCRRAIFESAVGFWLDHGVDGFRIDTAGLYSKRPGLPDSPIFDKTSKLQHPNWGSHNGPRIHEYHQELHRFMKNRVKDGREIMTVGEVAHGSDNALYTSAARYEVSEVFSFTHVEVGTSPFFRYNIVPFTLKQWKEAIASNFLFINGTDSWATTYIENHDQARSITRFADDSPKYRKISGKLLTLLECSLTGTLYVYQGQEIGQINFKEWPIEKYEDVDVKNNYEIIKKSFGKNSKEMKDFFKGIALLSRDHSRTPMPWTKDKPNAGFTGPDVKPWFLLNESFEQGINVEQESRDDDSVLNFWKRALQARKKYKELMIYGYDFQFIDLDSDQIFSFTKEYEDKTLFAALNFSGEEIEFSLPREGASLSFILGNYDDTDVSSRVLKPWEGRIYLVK

O=C(Nc1cccc(Cl)c1)Nc1ccccc1N=Cc1cc(Cl)ccc1O [Compound 5h, 1-(2-{[(5-Chloro-2-hydroxybenzylidene)amino]}phenyl)-3-(3-chlorophenyl)urea]
Effect on Km of the enzyme: increases Km | Effect on Vmax of the enzyme: remains constant | Mode (type) of inhibition: competitive mode of inhibition
